The text below walks through data of BindingDB's records for doi:10.1021/np800732n (National Cancer Institute-Frederick, 2010).

For the assay, the target named is Transcription factor Jun (Homo sapiens, UniProt P05412). Nature of the assay: Inhibition of TPA-induced AP1 transfected in HEK293 cells assessed as inhibition of […] reporter activity treated 1 hr before TPA stimulation measured after 18 hrs by luciferase reporter gene assay. The method in brief:
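HEK293 cells were grown in DMEM with 10% FBS at 37 °C and 5% CO2. They were transiently transfected with a luciferase reporter (0.1 µg/well); reporters were AP-1 (four TRE consensus copies from GCN4), NF-κB (five responsive-element copies) or SRE. After 24 h, medium went to DMEM with 0.2% FBS. Cells were pretreated 1 h with compound or DMSO, then given TPA 10 ng/mL for 18 h. Firefly luciferase was read from passive-lysis lysates, TPA alone = 100%, in quadruplicate.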
For orientation: Reporter assays use an easily measured gene product as a stand-in for the process of interest.

For orientation: IC50 means the midpoint of a concentration-inhibition curve.

Sequence of Transcription factor Jun (P05412 whole entry): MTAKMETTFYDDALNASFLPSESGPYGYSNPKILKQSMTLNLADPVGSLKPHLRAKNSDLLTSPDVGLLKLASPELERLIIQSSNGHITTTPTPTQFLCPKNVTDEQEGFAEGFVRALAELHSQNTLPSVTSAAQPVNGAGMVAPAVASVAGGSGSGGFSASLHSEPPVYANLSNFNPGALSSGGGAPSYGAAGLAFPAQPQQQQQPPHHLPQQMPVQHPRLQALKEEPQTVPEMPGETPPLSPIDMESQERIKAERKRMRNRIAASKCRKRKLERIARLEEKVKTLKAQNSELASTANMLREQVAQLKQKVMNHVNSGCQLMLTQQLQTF

With `CCC(C)C(=O)O[C@H]1C(=O)O[C@@H]2C[C@H]3C(C)CC(=O)C(=O)[C@]3(C)[C@H]3[C@]4(O)OC[C@]32[C@@H]1[C@@H](C)[C@H]4O` (stereo partly drawn), the IC50 is 32 nM.
Then `CC(C)=CC(=O)O[C@@H]1[C@H]2C(C)=C[C@H](O)[C@@H](O)[C@]2(C)[C@H]2[C@]3(O)OC[C@@]24[C@@H]1OC(=O)C[C@H]4[C@@H](C)[C@H]3O` [6R-senecionylchaparrin], with 71 nM; and `CC[C@](C)(O)C(=O)O[C@H]1C(=O)O[C@@H]2C[C@H]3C(C)CC(=O)C(=O)[C@]3(C)[C@H]3[C@@]4(O)OC[C@]32[C@@H]1[C@@H](C)[C@H]4O` (stereo partly drawn) [NSC-14975], with 40 nM.
